Test results as given in ChEMBL document CHEMBL4811253, “Flavonoid-triazolyl hybrids as potential anti-hepatitis C virus agents: Synthesis and biological evaluation” (Eur J Med Chem, 2021).
Activity calls are given as the source filed them. The rule behind the calls is not given here.

Tests used:
Huh-7 = experiment: Cytotoxicity against human Huh7 cells assessed as reduction in cell viability at 100 ug/ml incubated for 72 hrs by XTT assay; assay type: cell-based; settings: huh-7, 72 h, dose 100 µg/ml
Procedure, shortened: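 Huh7 cells (1 × 10⁴/well) seeded overnight, exposed to compound at 100 µg/mL for 72 h; viability by XTT (Cell Proliferation Kit II) per the kit instructions. Cells grown in DMEM with 10% FBS, 37 °C, 5% CO₂.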

Hepatitis C virus [1] = experiment: Antiviral activity against HCV JFH-1 infected in Huh7 cells overexpressing mCherry-NLS-IPS protein at 100 ug/ml pre-infected with virus for 6 hrs followed by compound addition for 72 hrs by fluorescence assay; assay type: functional, organism-based; settings: Hepacivirus hominis, Huh-7, dose 100.0 µg/ml
Procedure, shortened: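 Huh7 cells carrying mCherry-NLS-IPS were made by transducing them with a recombinant virus from 293T cells (VSV-G, Pol and mCherry-NLS-IPS1 plasmids). These cells were seeded at 5×10⁴ per well overnight in DMEM with 10% FBS at 37 °C and 5% CO₂, then infected with HCV JFH1 (MOI 1) for 6 h. After washing they were cultured with compound for 72 h, with sofosbuvir as positive control. The readout was microscopic imaging of red fluorescence shifting from cytoplasm to nucleus after NS3/4A cleavage.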

Hepatitis C virus [2] = experiment: Antiviral activity against HCV JFH-1 in Huh7 cells infected with supernatant from 72 hrs at 100 ug/ml compound treated Huh7 cells with HCV JFH-1 infection assessed as inhibition of HCV progeny virus production by measuring viral RNA level measured after 48 hrs post re-infection by RT-PCR analysis; assay type: functional, organism-based; settings: Hepacivirus hominis, Huh-7, dose 100.0 µg/ml, time 120.0 hrs
Procedure, shortened: (§1)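 Huh7 cells (1 × 10⁴/well, overnight) infected with HCV at MOI 0.1 for 6 h, virus washed out, then compound for 72 h (single 100 µg/mL screen; or 1, 3, 10, 30 µM dose series). Supernatant used to reinfect fresh Huh7 cells; 48 h later total RNA column-extracted and HCV RNA quantified by real-time RT-PCR. IFNa 10 U/mL as reference.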

Hepatitis C virus [3] = experiment: Antiviral activity against HCV JFH-1 in Huh7 cells assessed as reduction in NS3 protein expression by Western blotting analysis; assay type: functional, organism-based; settings: Hepacivirus hominis, Huh-7, dose 1-100 µM
Procedure, shortened: (§2)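 Huh7 cells treated with compound at 1, 10 and 100 µM (concentrations as stated in text). Lysates in RIPA buffer, heated with Laemmli buffer at 95 °C for 10 min. Western blot probed with anti-NS3 (1/1000), anti-Core (1/3000) and anti-GAPDH (1/1000), HRP secondary antibodies, chemiluminescence detection.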

Hepatitis C virus [4] = experiment: Antiviral activity against HCV JFH-1 in Huh7 cells assessed as reduction in HCV core protein expression by Western blotting analysis; assay type: functional, organism-based; settings: Hepacivirus hominis, Huh-7, dose 1-100 µM; procedure, shortened: as §2
Hepatitis C virus [5] = experiment: Antiviral activity against HCV JFH-1 in Huh7 cells infected with supernatant from 3 days compound treated Huh7 cells with HCV JFH-1 infection assessed as reduction in HCV production by measuring viral RNA level measured after 48 hrs post re-infection by RT-PCR analysis; assay type: functional, organism-based; settings: for Activity: Hepacivirus hominis, Huh-7, time 3.0 day; for IC50: JFH-1, Huh-7; procedure, shortened: as §1
Hepatitis C virus [6] = experiment: Antiviral activity against HCV JFH-1 in Huh7 cells infected with supernatant from 3 days at 30 uM of compound treated Huh7 cells with HCV JFH-1 infection assessed as reduction in HCV production by measuring viral RNA level measured after 48 hrs post re-infection by RT-PCR analysis; assay type: functional, organism-based; settings: Hepacivirus hominis, Huh-7, time 120.0 hrs; procedure, shortened: as §1
Hepatitis C virus [7] = experiment: Antiviral activity against HCV JFH-1 infected in Huh7 cells assessed as inhibition of HCV replication at 10 uM after 72 hrs by luciferase reporter gene assay; assay type: functional, organism-based; settings: Hepacivirus hominis, Huh-7
Procedure, shortened: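 Huh7 cells transfected with subgenomic JFH1 replicon carrying luciferase (SGR-Luc-JFH1), then treated with compound; luciferase activity in cell extracts read after 72 h.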

Hepatitis C virus [8] = experiment: Antiviral activity against HCV pseudo-particle infected in human Huh-7 cells assessed as inhibition of viral entry at 10 uM incubated for 24 hrs prior to infection and measured after 48 hrs post infection by bright Glo-luciferase reporter gene assay; assay type: functional, Hepacivirus hominis, JFH-1; parameters: scale not given: the % may be the effect or the level left
Procedure, shortened: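 Huh-7 cells (5 × 10³/well) pretreated with compound for 24 h, then infected with HCV pseudoparticles. Virus and compound washed out after 6 h of infection. Luciferase read with Bright-Glo reagent 48 h later.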

Hepatitis C virus [9] = experiment: Antiviral activity against wild-type HCV infected in human Huh-7 cells assessed as inhibition of viral entry at 10 uM incubated for 24 hrs prior to infection and measured after 48 hrs post infection by RT-PCR; settings: Hepacivirus hominis, JFH-1

`CC1(C)C=Cc2cc(C3CC(=O)c4ccc(O)cc4O3)ccc2O1` (stereo not drawn) was tested. Which Activity (Huh-7) did it give?
The Activity was “Non-Toxic”.

`CC1(C)C=Cc2cc(C3CC(=O)c4ccc(OCc5cn(Cc6ccncc6)nn5)cc4O3)ccc2O1` (stereo not drawn) was tested. Which Activity (Huh-7) did it give?
Its Activity is “Toxic”.

With `COc1cc(Cn2cc(COc3ccc4c(c3)OC(c3ccc5c(c3)C=CC(C)(C)O5)CC4=O)nn2)cc(OC)c1` (stereo not drawn) as the molecule, how does the Activity (Huh-7) read?
The Activity was “Non-Toxic”.

With `CC1(C)C=Cc2cc(C3CC(=O)c4ccc(OCc5cn(Cc6cccc(F)c6)nn5)cc4O3)ccc2O1` (stereo not drawn) as the molecule, how does the Activity (Huh-7) read?
The Activity was “Non-Toxic”.

Which Activity (Huh-7) does the source give for `CCCCCCn1cc(COc2ccc3c(c2)OC(c2ccc4c(c2)C=CC(C)(C)O4)CC3=O)nn1` (stereo not drawn) here?
The Activity was “Non-Toxic”.

And the Activity (Hepatitis C virus [1])?
Its Activity is “Active”.

What about the Activity (Hepatitis C virus [2]) of the same molecule?
Its Activity is “Active”.

`CCCCCn1cc(COc2ccc3c(c2)OC(c2ccc4c(c2)C=CC(C)(C)O4)CC3=O)nn1` (stereo not drawn) was tested. Which Activity (Huh-7) did it give?
The Activity was “Non-Toxic”.

And the Activity (Hepatitis C virus [1])?
Its Activity is “Active”.

And the Activity (Hepatitis C virus [2])?
Its Activity is “Active”.

What does the source list for `CC1(C)C=Cc2cc(C3CC(=O)c4ccc(OCc5cn(Cc6ccc(Br)cc6)nn5)cc4O3)ccc2O1` (stereo not drawn)?
Activity (Huh-7): Non-Toxic; Activity (Hepatitis C virus [1]): Active; Activity (Hepatitis C virus [2]): Active; Activity (Hepatitis C virus [3]): Dose-Dependent Effect; Activity (Hepatitis C virus [4]): Dose-Dependent Effect

Which Activity (Huh-7) does the source give for `CC1(C)C=Cc2cc(C3CC(=O)c4ccc(OCc5cn(Cc6ccc([N+](=O)[O-])cc6)nn5)cc4O3)ccc2O1` (stereo not drawn) here?
The Activity was “Non-Toxic”.

How did the Activity (Huh-7) turn out when `CC1(C)C=Cc2cc(C3CC(=O)c4ccc(OCc5cn(Cc6ccccc6Cl)nn5)cc4O3)ccc2O1` (stereo not drawn) was run?
The Activity was “Non-Toxic”.

What about the Activity (Hepatitis C virus [1]) of the same molecule?
Its Activity is “Active”.

What about the Activity (Hepatitis C virus [2]) of the same molecule?
The Activity was “Active”.

And the Activity (Hepatitis C virus [3])?
Its Activity is “Dose-Dependent Effect”.

And the Activity (Hepatitis C virus [4])?
Its Activity is “Dose-Dependent Effect”.

What about the Activity (Hepatitis C virus [5]) of the same molecule?
Its Activity is “Dose-Dependent Effect”.

What about the IC50 (Hepatitis C virus [5]) of the same molecule?
Its IC50 is 5.29 µM.

What about the Activity (Hepatitis C virus [6]) of the same molecule?
The Activity was “Active”.

And the Activity (Hepatitis C virus [7])?
The Activity was “inactive”.

And the Activity (Hepatitis C virus [8])?
Its Activity is 34%.

What about the Activity (Hepatitis C virus [9]) of the same molecule?
The Activity was “Active”.

With `CCCCCCCCCn1cc(COc2ccc3c(c2)OC(c2ccc4c(c2)C=CC(C)(C)O4)CC3=O)nn1` (stereo not drawn) as the molecule, how does the Activity (Huh-7) read?
The Activity was “Non-Toxic”.

For `Cn1cc(COc2ccc3c(c2)OC(c2ccc4c(c2)C=CC(C)(C)O4)CC3=O)nn1` (stereo not drawn), which Activity (Huh-7) is on record?
The Activity was “Non-Toxic”.

`CC1(C)C=Cc2cc(C3CC(=O)c4ccc(OCc5cn(Cc6cc(Cl)cc(Cl)c6)nn5)cc4O3)ccc2O1` (stereo not drawn) was tested. Which Activity (Huh-7) did it give?
The Activity was “Non-Toxic”.

For `CC1(C)C=Cc2cc(C3CC(=O)c4ccc(OCc5cn(Cc6ccccc6F)nn5)cc4O3)ccc2O1` (stereo not drawn), which Activity (Huh-7) is on record?
The Activity was “Non-Toxic”.

For `CC1(C)C=Cc2cc(C3CC(=O)c4ccc(OCc5cn(Cc6ccc(C(F)(F)F)cc6)nn5)cc4O3)ccc2O1` (stereo not drawn), which Activity (Huh-7) is on record?
Its Activity is “Non-Toxic”.

How did the Activity (Huh-7) turn out when `CC1(C)C=Cc2cc(C3CC(=O)c4ccc(OCc5cn(Cc6ccccc6)nn5)cc4O3)ccc2O1` (stereo not drawn) was run?
The Activity was “Toxic”.

How did the Activity (Huh-7) turn out when `CCCCn1cc(COc2ccc3c(c2)OC(c2ccc4c(c2)C=CC(C)(C)O4)CC3=O)nn1` (stereo not drawn) was run?
Its Activity is “Non-Toxic”.

With `COc1cccc(Cn2cc(COc3ccc4c(c3)OC(c3ccc5c(c3)C=CC(C)(C)O5)CC4=O)nn2)c1` (stereo not drawn) as the molecule, how does the Activity (Huh-7) read?
The Activity was “Non-Toxic”.

`CCn1cc(COc2ccc3c(c2)OC(c2ccc4c(c2)C=CC(C)(C)O4)CC3=O)nn1` (stereo not drawn) was tested. Which Activity (Huh-7) did it give?
Its Activity is “Non-Toxic”.

`Cc1ccc(Cn2cc(COc3ccc4c(c3)OC(c3ccc5c(c3)C=CC(C)(C)O5)CC4=O)nn2)cc1` (stereo not drawn) was tested. Which Activity (Huh-7) did it give?
Its Activity is “Non-Toxic”.

`CC1(C)C=Cc2cc(C3CC(=O)c4ccc(OCc5cn(Cc6ccc(F)cc6)nn5)cc4O3)ccc2O1` (stereo not drawn) was tested. Which Activity (Huh-7) did it give?
Its Activity is “Non-Toxic”.

What about the Activity (Hepatitis C virus [1]) of the same molecule?
Its Activity is “Active”.

What about the Activity (Hepatitis C virus [2]) of the same molecule?
The Activity was “Active”.

What about the Activity (Hepatitis C virus [3]) of the same molecule?
The Activity was “Dose-Dependent Effect”.

What about the Activity (Hepatitis C virus [4]) of the same molecule?
Its Activity is “Dose-Dependent Effect”.

And the Activity (Hepatitis C virus [5])?
The Activity was “Dose-Dependent Effect”.

What about the IC50 (Hepatitis C virus [5]) of the same molecule?
Its IC50 is 9 µM.

What about the Activity (Hepatitis C virus [6]) of the same molecule?
Its Activity is “Active”.

What about the Activity (Hepatitis C virus [7]) of the same molecule?
Its Activity is “inactive”.

What about the Activity (Hepatitis C virus [8]) of the same molecule?
The Activity was 52%.

What about the Activity (Hepatitis C virus [9]) of the same molecule?
Its Activity is “Active”.
